Source: PubChem BioAssay
In the library only some 3.8% were active in any assay of this set; here they are far more common.
Yeast lifespan up – compounds extending yeast replicative lifespan, primary screen, S. cerevisiae, OD615; S. cerevisiae growth with nicotinamide; deaD strain in restrictive glucose medium; inhibition of the nicotinamide effect, % at 10 µM; 130,000 compounds, 0.68% hits; AID 775, 2007;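 active = inhibition above a set limit, placed 3 SD over the median of all compounds, cut at about 26% in these data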
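assay system = DeaD-strain S. cerevisiae | buffer or medium = restrictive glucose medium | reagent = 1.5 mM nicotinamide | compound = 10 µM single point, 0.25% DMSO | incubation = 48 h compound exposure at 30 °C, humidified | signal = OD615 measurement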
RAM inhibit – inhibitors of the yeast RAM network, primary screen, dse1pr::URA3 reporter, 5-FOA selection; S. cerevisiae dse1pr::URA3 reporter, 5-FOA growth OD615, 2 d; analog-sensitive cbk1-as2 kinase mutant strain; inhibition, % at 50 µM; 190,000 compounds, 1.8% hits;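 active = inhibition above a set limit, 3 SD over mean compound inhibition, cut at about 8.4% in these data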;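 note: inhibition rescues growth on 5-FOA so higher OD means more RAM inhibition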
Measles CPE – compounds protecting cells from measles virus cytopathic effect, primary screen, measles RdRp inhibitor project, single point, MLSMR library, absorbance; AID 841, 2007; 140,000 compounds, 1.5% hits; Measles virus-infected cells, CPE protection; protection (pct of control), % at 4 µM; in the data active = protection mostly above about 24%, no sharp cut-off; inactive = mostly below about 26%
BB579 growth dn – growth inhibitors of yeast BB579 in restrictive medium, primary screen, yeast lifespan-shortening project, S. cerevisiae; OD615, 48 h; inhibition, % at 10 µM; 140,000 compounds, 0.51% hits;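 active = inhibition above a set limit, 3 SD over the mean compound inhibition, cut at about 44% in these data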
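Assay system – yeast BB579 (DeaD) · Dosing – single compound dose of 10 µM, 0.25% DMSO final · Detection – OD615 turbidity measurement · Buffer or medium – CSMM-D restrictive synthetic medium containing dextrose (glucose) · Benchmarks – positive control amphotericin B 10 µg/mL · Incubation – 48 h exposure, 30 °C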
Large screens that a line does not name were inactive.

NS(=O)(=O)c1ccc(N=Cc2c(O)n(C3CCCCC3)c(=O)n(C3CCCCC3)c2=O)cc1	Yeast lifespan up 33
CN1/C(=C\C=C\C2=[N+](C)c3ccc4ccccc4c3C2(C)C)C(C)(C)c2ccccc21	BB579 growth dn 87
O=C1CC(c2ccccc2)CC(O)=C1C=NCCN1CCN(C(=O)Cc2ccccc2)CC1 (centres undefined)	Yeast lifespan up 82
Cc1cccc(CN(C)C)c1OC(=O)N(C)C	Yeast lifespan up 29
COc1ccc(C2SCC(=O)Nc3c2c(=O)[nH]n3C2CCCCCC2)cc1OC (centres undefined)	Yeast lifespan up 29
Clc1ccc(CSC(Cn2ccnc2)c2ccc(Cl)cc2Cl)cc1 (centres undefined)	BB579 growth dn 98
COc1ccc(NP(=O)(Oc2ccccc2OC)Oc2ccccc2OC)cc1	none
Fc1ccc(C2=CCN(C(c3cccs3)c3nnnn3CCc3ccccc3)CC2)cc1 (centres undefined)	RAM inhibit 10
O=P(NC(c1ccccc1)c1ccccc1)(Oc1ccccc1)Oc1ccccc1	RAM inhibit 9.3
CC1CN=C(NCc2ccccc2)S1 (centres undefined)	none
CN(C(=O)Oc1ccc(C(=O)c2ccc(Cl)cc2)cc1)c1ccccc1	RAM inhibit 8.4
CC1(c2ccc(Cl)cc2Cl)OCC(Cn2cncn2)O1 (centres undefined)	none (no result: Yeast lifespan up, Measles CPE, BB579 growth dn)
CC(C)N(CC(O)c1cccc([N+](=O)[O-])c1)C(C)C (centres undefined)	none
Cc1cccc(-n2c(O)c(C=NCCCN3CCOCC3)c(=O)[nH]c2=O)c1C	none
CCOc1ccccc1-n1c(O)c(C=NCCCN(CC)CC)c(=O)[nH]c1=O	none
c1ccc(Cn2ccnc2)cc1	none
C[C@H]1CCC[C@@H](O)CCC/C=C/c2cc(O)cc(O)c2C(=O)O1	Measles CPE 117
O=C1C(=O)c2cccc3cccc1c23	none
Cc1ccc2nc3c(cc2c1)CC1(C(=O)N(C)C(=O)N(C)C1=O)C1CCCCN31 (centres undefined)	Measles CPE 34
Cc1sc2c(c1C)C(c1ccc(C(C)(C)C)cc1)=NCC(=O)N2CC(=O)Nc1nccs1	Measles CPE 54
Clc1ccc(COC(Cn2ccnc2)c2ccc(Cl)cc2Cl)cc1 (centres undefined)	BB579 growth dn 97
O=P(O)(O)C#Cc1ccccc1	none
CC(O)(CS(=O)(=O)c1ccccc1)C(=O)Nc1cccc(C(F)(F)F)c1 (centres undefined)	none
O=C(O)C(Cc1cnc[nH]1)NS(=O)(=O)c1ccc(Cl)cc1 (centres undefined)	none
CCCCN1C(=O)NC(=O)/C(=C/c2cnc(SC)nc2)C1=O	Measles CPE 51
NC(=O)CN1CC(c2ccccc2)CC1=O (centres undefined)	Measles CPE 39
O=c1c2ccccc2[se]n1-c1ccccc1	none
CS(=O)(=O)NCc1nnc2n1-c1ccc(Cl)cc1C(c1ccccc1)=NC2	Measles CPE 28
O=C(NCc1ccc(C(=O)N2CCC3(CC2)OCCO3)cc1)c1cccc(Br)c1	Measles CPE 26
CCn1c(O)c(C=NCc2cccs2)c(=O)[nH]c1=O	none
CCn1c(O)c(C=Nc2ccc(S(N)(=O)=O)cc2)c(=O)n(CC)c1=S	none
CCCCn1c(C)c(C(=O)O)c2cc(OC)ccc21	none
O=C1C(=O)c2ccccc2-c2ccccc21	BB579 growth dn 100
CCCC1COC(Cn2cncn2)(c2ccc(Cl)cc2Cl)O1 (centres undefined)	BB579 growth dn 94
COc1ccc(OC)c(NP(=O)(Oc2ccc(Cl)cc2)Oc2ccc(Cl)cc2)c1	RAM inhibit 11
CCOc1cc(C2C(C#N)=C(N)Oc3c2c(=O)oc2ccccc32)ccc1OC(=O)c1cccs1 (centres undefined)	RAM inhibit 8.9
Cc1ccc(/C=C2\C(=O)NC(=O)N(CCc3ccc(F)cc3)C2=O)o1	Yeast lifespan up 39
N#Cc1c(/N=C/c2c(O)n(Cc3ccco3)c(=O)[nH]c2=O)sc2c1CCCC2	none
Cc1nc2c(=O)n(C)c(=O)nc-2n(C)n1	none (no result: Yeast lifespan up)
CC1(C)C[C@H]2C=C(C=O)[C@]3(C=O)C[C@]3(C)[C@H]2C1	BB579 growth dn 100
CCOC(=O)C(=CNc1ccc(C(O)(C(=O)OCC)C(F)(F)F)cc1C)C(=O)OCC (centres undefined)	RAM inhibit 8.7
C1=C(CCNCc2ccccc2)CCCC1	Measles CPE 35
O=C(c1ccccc1)C(CN1CCCC1)c1ccccc1 (centres undefined)	Yeast lifespan up 56, Measles CPE 22
CN(C)C(=O)Oc1ccc(OC(=O)c2ccccc2)cc1	none
COc1ccc(S(=O)(=O)NC(CC(=O)N2CCC3(CC2)OCCO3)C(C)C)cc1 (centres undefined)	none
CCOc1ccc(-n2c(O)c(N=Nc3ccc([N+](=O)[O-])cc3)c(=O)[nH]c2=O)cc1	none (no result: Yeast lifespan up, Measles CPE, BB579 growth dn)
Cc1ccc2nc3c(cc2c1)CC1(C(=O)N(C)C(=O)N(C)C1=O)C1COCCN31 (centres undefined)	none
CCC(=NCCO)c1c(O)n(-c2ccc(Cl)cc2)c(=O)[nH]c1=O	none
COCCCn1c(-c2ccc(OC)cc2)cc(C(=O)NC2CCCCCCC2)c1C	RAM inhibit 11
Cc1ccc2cc(C=C(C#N)C#N)c(Cl)nc2c1	none
O=P(CCl)(Nc1ccccc1)C(Cl)(Cl)Cl (centres undefined)	none (no result: Yeast lifespan up, Measles CPE, BB579 growth dn)
CN(C)Cc1ccccc1OC(=O)N(C)C	none
CN1C2CCC1CC(OC(=O)c1cc(Cl)cc(Cl)c1)C2 (centres undefined)	none
CC(C)OCCCNC(=O)c1c(N)n(Cc2cccs2)c2nc3ccccc3nc12	RAM inhibit 9.3
CCCCn1c(=O)c(C(=O)NCc2ccncc2)c(O)c2ccccc21	BB579 growth dn 46
CN(C)CCN=Cc1c(O)n(CCC2=CCCCC2)c(=O)[nH]c1=O	Measles CPE 33
CCn1nc(-c2ccccc2)nc2c(=O)n(C)c(=O)nc1-2	BB579 growth dn 100
CCCSP1(=S)NCCCO1 (centres undefined)	none
CCOP(=O)(C#CC(C)(C)C)C1(O)CCCCC1 (centres undefined)	none
O=C1/C(=C/c2cccc([N+](=O)[O-])c2)N2CCC1CC2	Yeast lifespan up 36
COc1ccc(NP(=O)(Oc2ccc(Cl)cc2)Oc2ccc(Cl)cc2)cc1OC	RAM inhibit 9.5
O=C1c2ccccc2C(=O)N1Cc1nc2ccccc2c(=O)n1-c1ccc(Br)cn1	Yeast lifespan up 77
Fc1ccc(CNCCc2ccccc2)cc1	none (no result: Yeast lifespan up, Measles CPE, BB579 growth dn)
C[C@@H]1C(=O)O[C@@H]2[C@H](O)C34[C@@H]5OC(=O)C3(O[C@H]3OC(=O)[C@H](O)C34[C@H](C(C)(C)C)[C@H]5O)[C@@]12O (some centres undefined)	Measles CPE 20
